Reference: ChEMBL document CHEMBL2407024, “Antimicrobial activity of imidazo[1,5-a]quinoxaline derivatives with pyridinium moiety” (Eur J Med Chem, 2013)

Tests used:
Pseudomonas aeruginosa [1] = experiment: Antibacterial activity against Pseudomonas aeruginosa 9027 measured every 24 hrs for 5 days by conventional dilution method; type: functional
Procedure, shortened: (§1)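 Broth dilution in nutrient broth, inoculum 3 × 10⁵ cfu/ml. MIC is the lowest concentration showing no growth, read visually every 24 h over 5 days. Run alongside a positive growth control and standard drug controls. Tests in duplicate, repeated twice.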

[2] = system: Trichophyton mentagrophytes; experiment: Antifungal activity against Trichophyton mentagrophytes measured every 24 hrs for 14 days by conventional dilution method; type: functional
Procedure, shortened: (§2)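 Dilution assay in Sabouraud dextrose broth, inoculum 2 × 10^3–4 cfu/ml. MIC is the lowest concentration with no visible growth after 14 days of incubation. Run alongside a positive growth control and standard drug controls. Tests in duplicate, repeated twice.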

Aspergillus niger [3] = experiment: Antifungal activity against Aspergillus niger BKMF-1119 measured every 24 hrs for 14 days by conventional dilution method; type: functional; procedure, shortened: as §2
Staphylococcus aureus [4] = experiment: Antibacterial activity against Staphylococcus aureus 209p measured every 24 hrs for 5 days by conventional dilution method; type: functional; procedure, shortened: as §1
Escherichia coli [5] = experiment: Antibacterial activity against Escherichia coli F-50 measured every 24 hrs for 5 days by conventional dilution method; type: functional; procedure, shortened: as §1
Candida albicans [6] = experiment: Antifungal activity against Candida albicans 885-653 measured every 24 hrs for 14 days by conventional dilution method; type: functional; procedure, shortened: as §2
Bacillus cereus [7] = experiment: Antibacterial activity against Bacillus cereus 8035 measured every 24 hrs for 5 days by conventional dilution method; type: functional; procedure, shortened: as §1
[8] = Acute toxicity in ip dosed mouse; type: organism-based; settings: in vivo
Procedure, shortened: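 Mice; each compound given at 5 dose levels, 10 animals per dose (n = 50 per compound). Animals observed for 72 h; toxicity expressed as average lethal dose (LD50) calculated from mortality across dose groups.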

Pseudomonas aeruginosa [9] = experiment: Bactericidal activity against Pseudomonas aeruginosa 9027 after 4 hrs; type: functional; settings: Pseudomonas aeruginosa, 9027, 4 h
Procedure, shortened: (§3)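 Tubes contained 1 mL test compound in nutrient agar, 5 to 500 per ml. Bacteria in normal saline broth (3 × 10⁵ cfu/ml, 1 mL) were added and held 4 h, then transferred onto meal-peptone agar plates and incubated at 37 °C. MBC is the dilution giving total cell death.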

Escherichia coli [10] = experiment: Bactericidal activity against Escherichia coli F-50 after 4 hrs; type: functional; settings: F-50, 4 h; procedure, shortened: as §3
Candida albicans [11] = experiment: Fungicidal activity against Candida albicans 885-653 after 6 hrs; type: functional; settings: 885-653, 6 h
Procedure, shortened: (§4)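 Tubes of test compound (5 to 500 per ml, 1 mL in nutrient agar) with fungi were incubated at 26 °C for 6 h. Inocula were then prepared in Sabouraud dextrose broth and incubated at 26 °C. The fungicidal concentration is the one giving total cell death.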

Staphylococcus aureus [12] = experiment: Bactericidal activity against Staphylococcus aureus 209p after 4 hrs; type: functional; procedure, shortened: as §3
Aspergillus niger [13] = experiment: Fungicidal activity against Aspergillus niger BKMF-1119 after 6 hrs; type: functional; settings: BKMF-1119, 6 h; procedure, shortened: as §4
Bacillus cereus [14] = experiment: Bactericidal activity against Bacillus cereus 8035 after 4 hrs; type: functional; settings: Bacillus cereus, 8035, 4 h; procedure, shortened: as §3
[15] = system: Trichophyton mentagrophytes; experiment: Fungicidal activity against Trichophyton mentagrophytes after 6 hrs; type: functional; procedure, shortened: as §4

| MIC (Pseudomonas aeruginosa [1]) | MIC [2] | MIC (Aspergillus niger [3]) | MIC (Staphylococcus aureus [4]) | MIC (Escherichia coli [5]) | MIC (Candida albicans [6]) | MIC (Bacillus cereus [7]) | SMILES | LD50 [8] | MBC (Pseudomonas aeruginosa [9]) | MBC (Escherichia coli [10]) | MFC (Candida albicans [11]) | MBC (Staphylococcus aureus [12]) | MFC (Aspergillus niger [13]) | MBC (Bacillus cereus [14]) | MFC [15] |
| --- | --- | --- | --- | --- | --- | --- | --- | --- | --- | --- | --- | --- | --- | --- | --- |
| > 500 µg/mL | > 500 µg/mL | > 500 µg/mL | 500 µg/mL | > 500 µg/mL | > 500 µg/mL | > 500 µg/mL | Cc1nc(-c2ccc[n+](Cc3ccccc3)c2)n2c1c(=O)[nH]c1ccccc12.[Cl-] | – | – | – | – | – | – | – | – |
| > 500 µg/mL | 500 µg/mL | > 500 µg/mL | 1.5 µg/mL | > 500 µg/mL | 50 µg/mL | 6.3 µg/mL | CCCCCCCCCn1c(=O)c2c(-c3ccccc3)nc(-c3ccc[n+](CCCCCCCCC)c3)n2c2ccccc21.[Br-] | – | > 500 µg/mL | > 500 µg/mL | 500 µg/mL | 50 µg/mL | > 500 µg/mL | 500 µg/mL | > 500 µg/mL |
| 500 µg/mL | > 500 µg/mL | > 500 µg/mL | 62.5 µg/mL | 250 µg/mL | 15.6 µg/mL | 62.5 µg/mL | CCCCCCn1c(=O)c2c(-c3ccccc3)nc(-c3ccc[n+](CCCCCC)c3)n2c2ccccc21.[I-] | – | – | – | – | – | – | – | – |
| > 500 µg/mL | > 500 µg/mL | > 500 µg/mL | 62.5 µg/mL | > 500 µg/mL | 25 µg/mL | 125 µg/mL | CCCCCCCCCn1c(=O)c2c(-c3ccccc3)nc(-c3ccc[n+](CCCCCC)c3)n2c2ccccc21.[I-] | – | – | – | – | – | – | – | – |
| > 500 µg/mL | > 500 µg/mL | > 500 µg/mL | 7.8 µg/mL | > 500 µg/mL | > 500 µg/mL | 7.8 µg/mL | CCCCCCCCCn1c(=O)c2c(-c3ccccc3)nc(-c3ccc[n+](CCCCCCCCC)c3)n2c2ccccc21.[I-] | – | > 500 µg/mL | > 500 µg/mL | > 500 µg/mL | 500 µg/mL | > 500 µg/mL | > 500 µg/mL | > 500 µg/mL |
| > 500 µg/mL | 250 µg/mL | > 500 µg/mL | > 500 µg/mL | > 500 µg/mL | 3.9 µg/mL | > 500 µg/mL | O=c1[nH]c2ccccc2n2c(-c3ccc[n+](CCCC[n+]4cccc(-c5nc(-c6ccccc6)c6c(=O)[nH]c7ccccc7n56)c4)c3)nc(-c3ccccc3)c12.[Br-].[Br-] | – | – | – | – | – | – | – | – |
| > 500 µg/mL | > 500 µg/mL | > 500 µg/mL | 500 µg/mL | > 500 µg/mL | > 500 µg/mL | > 500 µg/mL | O=c1[nH]c2ccccc2n2c(-c3ccc[n+](CCCCCC[n+]4cccc(-c5nc(-c6ccccc6)c6c(=O)[nH]c7ccccc7n56)c4)c3)nc(-c3ccccc3)c12.[Br-].[Br-] | – | – | – | – | – | – | – | – |
| > 500 µg/mL | > 500 µg/mL | > 500 µg/mL | > 500 µg/mL | > 500 µg/mL | > 500 µg/mL | > 500 µg/mL | Cl.O=c1[nH]c2ccccc2n2c(-c3cccnc3)nc(-c3ccccc3)c12 | – | – | – | – | – | – | – | – |

Second part, the molecule before the results:

| SMILES | MIC (Pseudomonas aeruginosa [1]) | MIC [2] | MIC (Aspergillus niger [3]) | MIC (Staphylococcus aureus [4]) | MIC (Escherichia coli [5]) | MIC (Candida albicans [6]) | MIC (Bacillus cereus [7]) | LD50 [8] | MBC (Pseudomonas aeruginosa [9]) | MBC (Escherichia coli [10]) | MFC (Candida albicans [11]) | MBC (Staphylococcus aureus [12]) | MFC (Aspergillus niger [13]) | MBC (Bacillus cereus [14]) | MFC [15] |
| --- | --- | --- | --- | --- | --- | --- | --- | --- | --- | --- | --- | --- | --- | --- | --- |
| CCCCCC[n+]1cccc(-c2nc(-c3ccccc3)c3c(=O)[nH]c4ccccc4n23)c1.[Br-] | > 500 µg/mL | > 500 µg/mL | > 500 µg/mL | 62.5 µg/mL | > 500 µg/mL | 250 µg/mL | 125 µg/mL | 75.8 mg/kg | – | – | – | – | – | – | – |
| CCCCCCCCC[n+]1cccc(-c2nc(-c3ccccc3)c3c(=O)n(CCCCCC)c4ccccc4n23)c1.[Br-] | > 500 µg/mL | 250 µg/mL | > 500 µg/mL | 0.97 µg/mL | 500 µg/mL | 0.97 µg/mL | 0.97 µg/mL | 120 mg/kg | > 500 µg/mL | 500 µg/mL | 50 µg/mL | 5 µg/mL | > 500 µg/mL | 50 µg/mL | 250 µg/mL |
| CCCC[n+]1cccc(-c2nc(-c3ccccc3)c3c(=O)[nH]c4ccccc4n23)c1.[I-] | > 500 µg/mL | > 500 µg/mL | > 500 µg/mL | 500 µg/mL | > 500 µg/mL | > 500 µg/mL | > 500 µg/mL | 63.2 mg/kg | – | – | – | – | – | – | – |
| Cl.O=c1[nH]c2ccccc2n2c(-c3ccccn3)nc(-c3ccccc3)c12 | > 500 µg/mL | > 500 µg/mL | > 500 µg/mL | > 500 µg/mL | > 500 µg/mL | > 500 µg/mL | > 500 µg/mL | – | – | – | – | – | – | – | – |
| O=c1[nH]c2ccccc2n2c(-c3ccc[n+](Cc4ccccc4)c3)nc(-c3ccccc3)c12.[Cl-] | > 500 µg/mL | 500 µg/mL | > 500 µg/mL | 31.3 µg/mL | > 500 µg/mL | 62.5 µg/mL | 125 µg/mL | 65.7 mg/kg | – | – | – | – | – | – | – |
